Experiments:
[1] = molecular target: Growth hormone secretagogue receptor type 1 (Homo sapiens, UniProt Q92847); assay: Agonist activity at human GHS receptor expressed in H4 cells by FLIPR assay; format: functional, cell-based
Rattus norvegicus [2] = assay: Stimulation of growth hormone release in rat at 0.17 umol/kg, iv relative to control; format: functional
Procedure, shortened: (§1)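 Fasted male Wistar rats (200–250 g) were anesthetized with ketamine 30 mg/kg plus xylazine 10 mg/kg ip. They were dosed iv at 10 mL/kg in vehicle (10% ethanol, […] V/V), five rats per group. Aortic blood was drawn 15 min post-dose, and plasma rat GH was measured by radioimmunoassay. Results are given as % GH increase ± SEM versus vehicle control.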

Rattus norvegicus [3] = assay: Stimulation of growth hormone release in rat at 0.052 umol/kg, iv relative to control; format: functional; procedure, shortened: as §1
Rattus norvegicus [4] = assay: Stimulation of growth hormone release in rat at 0.017 umol/kg, iv relative to control; format: functional; procedure, shortened: as §1

Growth hormone secretagogue receptor type 1, sequence (Q92847 whole entry): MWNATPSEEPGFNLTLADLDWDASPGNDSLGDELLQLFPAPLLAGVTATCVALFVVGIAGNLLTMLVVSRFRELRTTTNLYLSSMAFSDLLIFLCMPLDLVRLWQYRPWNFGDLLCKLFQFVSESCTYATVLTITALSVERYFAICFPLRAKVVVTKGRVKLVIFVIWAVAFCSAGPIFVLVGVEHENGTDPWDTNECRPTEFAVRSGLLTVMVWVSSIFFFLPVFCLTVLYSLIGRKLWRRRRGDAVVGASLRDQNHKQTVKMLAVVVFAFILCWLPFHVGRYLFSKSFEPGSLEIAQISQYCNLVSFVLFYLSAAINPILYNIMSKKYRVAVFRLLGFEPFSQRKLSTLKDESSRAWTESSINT

With CC(C)(N)C(=O)N[C@H](COCc1ccccc1)c1nnnn1CCOc1cccc(C(=O)NCCO)c1 as the compound, how does the EC50 [1] read?
Its EC50 is 8.4 nM.

What about the Intrinsic activity [1] of the same compound?
Its Intrinsic activity is > 85%.

How did the Intrinsic activity [1] turn out when CCCCCCCC(=O)OC[C@H](NC(=O)CNC(=O)[C@@H](N)CCCNC(=N)N)C(=O)N[C@@H](CO)C(=O)N[C@@H](Cc1ccccc1)C(=O)N[C@@H](CC(C)C)C(=O)N[C@@H](CO)C(=O)N1CCC[C@H]1C(=O)N[C@@H](CCC(=O)O)C(=O)N[C@@H](Cc1cnc[nH]1)C(=O)N[C@@H](CCC(N)=O)C(=O)N[C@@H](CCCCN)C(=O)N[C@@H](C)C(=O)N[C@@H](CCC(N)=O)C(=O)N[C@@H](CCC(N)=O)C(=O)N[C@@H](CCCNC(=N)N)C(=O)N[C@@H](CCCCN)C(=O)N[C@@H](CCC(=O)O)C(=O)N[C@@H](CO)C(=O)N[C@@H](CCCCN)C(=O)N[C@@H](CCCCN)C(=O)N1CCC[C@H]1C(=O)N1CCC[C@H]1C(=O)N[C@@H](C)C(=O)N[C@@H](CCCCN)C(=O)N[C@@H](CC(C)C)C(=O)N[C@@H](CCC(N)=O)C(=O)N1CCC[C@H]1C(=O)O was run?
Its Intrinsic activity is > 85%.

What does the source list for CC(C)(N)C(=O)N[C@H](COCc1ccccc1)c1nnnn1CCCC(=O)NCCCCCCO?
EC50 [1]: 0.6 nM; Intrinsic activity [1]: > 85%; Activity (Rattus norvegicus [2]): 522%

What does the source list for CC(C)(N)C(=O)N[C@H](COCc1ccccc1)c1nnnn1CCCC(=O)NCCc1ccccc1?
EC50 [1]: 23 nM; Intrinsic activity [1]: > 85%

What does the source list for CC(C)(N)C(=O)N[C@H](COCc1ccccc1)c1nnnn1CCCC(=O)NCC(F)(F)F?
EC50 [1]: 26 nM; Intrinsic activity [1]: > 85%

CCCCNC(=O)CCCn1nnnc1[C@@H](COCc1ccccc1)NC(=O)C(C)(C)N was tested. Which Intrinsic activity [1] did it give?
The Intrinsic activity was > 85%.

How did the EC50 [1] turn out when CC(C)(N)C(=O)N[C@H](COCc1ccccc1)c1nnnn1CCCC(=O)NCCO was run?
Its EC50 is 40 nM.

And the Intrinsic activity [1]?
Its Intrinsic activity is > 85%.

How did the EC50 [1] turn out when CC(C)(N)C(=O)N[C@H](COCc1ccccc1)c1nnnn1CCCC(=O)Nc1ccccc1 was run?
Its EC50 is 70 nM.

And the Intrinsic activity [1]?
Its Intrinsic activity is > 85%.

Which EC50 [1] does the source give for CC(C)(N)C(=O)N[C@H](COCc1ccccc1)c1nnnn1CCCC(=O)NCCc1cccc(S(=O)(=O)CCO)c1 here?
The EC50 was 105 nM.

What about the Intrinsic activity [1] of the same compound?
The Intrinsic activity was > 85%.

Which results are given for CC(C)(N)C(=O)N[C@H](COCc1ccccc1)c1nnnn1CCCC(=O)NCCN1CCNC1=O?
EC50 [1]: 3.3 nM; Intrinsic activity [1]: > 85%

For CC(C)(N)C(=O)N[C@H](COCc1ccccc1)c1nnnn1CCOc1ccccc1C(=O)NCCCCO, which EC50 [1] is on record?
The EC50 was 0.9 nM.

And the Intrinsic activity [1]?
Its Intrinsic activity is > 85%.

What does the source list for CC(C)(N)C(=O)N[C@H](COCc1ccccc1)c1nnnn1CCCC(=O)NCCSCCO?
EC50 [1]: 0.2 nM; Intrinsic activity [1]: > 85%

How did the EC50 [1] turn out when CC(C)(N)C(=O)N[C@H](COCc1ccccc1)c1nnnn1CCOc1ccccc1C(=O)NCCO was run?
The EC50 was 11 nM.

What about the Intrinsic activity [1] of the same compound?
Its Intrinsic activity is > 85%.

Which Intrinsic activity [1] does the source give for CC(C)(N)C(=O)N[C@H](COCc1ccccc1)c1nnnn1CCOC(=O)NCCCCO here?
Its Intrinsic activity is > 85%.

What about the Activity (Rattus norvegicus [2]) of the same compound?
The Activity was 264%.

With CC(C)(N)C(=O)N[C@H](COCc1ccccc1)c1nnnn1CCCC(=O)NCCCO as the compound, how does the EC50 [1] read?
Its EC50 is 27 nM.

And the Intrinsic activity [1]?
Its Intrinsic activity is > 85%.

How did the EC50 [1] turn out when CC(C)(N)C(=O)N[C@H](COCc1ccccc1)c1nnnn1CCCC(=O)NCCC(=O)O was run?
Its EC50 is 204 nM.

What about the Intrinsic activity [1] of the same compound?
Its Intrinsic activity is > 85%.

For CC(C)(N)C(=O)N[C@H](COCc1ccccc1)c1nnnn1CCCC(=O)NCCCCO, which EC50 [1] is on record?
Its EC50 is 1.8 nM.

What about the Intrinsic activity [1] of the same compound?
Its Intrinsic activity is > 85%.

What does the source list for CC(C)(N)C(=O)N[C@H](COCc1ccccc1)c1nnnn1CCCC(=O)NCCc1cccc(O)c1?
EC50 [1]: 0.2 nM; Intrinsic activity [1]: > 85%; Activity (Rattus norvegicus [2]): 606%

How did the EC50 [1] turn out when CC(C)(N)C(=O)N[C@H](COCc1ccccc1)c1nnnn1CCCC(=O)NCCS(=O)(=O)CCO was run?
Its EC50 is 0.2 nM.

What about the Intrinsic activity [1] of the same compound?
The Intrinsic activity was > 85%.

What about the Activity (Rattus norvegicus [2]) of the same compound?
The Activity was 1290%.

And the Activity (Rattus norvegicus [3])?
The Activity was 956%.

What about the Activity (Rattus norvegicus [4]) of the same compound?
Its Activity is 398%.

What does the source list for CC(C)(N)C(=O)N[C@H](COCc1ccccc1)c1nnnn1CCCC(=O)NCCS(C)(=O)=O?
EC50 [1]: 4.1 nM; Intrinsic activity [1]: > 85%

Which results are given for CC(C)(N)C(=O)N[C@H](COCc1ccccc1)c1nnnn1CCCC(=O)NCCCCCO?
EC50 [1]: 1.3 nM; Intrinsic activity [1]: > 85%

Which results are given for CC(C)(N)C(=O)N[C@H](COCc1ccccc1)c1nnnn1CCNC(=O)CCS(C)(=O)=O?
EC50 [1]: 14.7 nM; Intrinsic activity [1]: > 85%

For CC(C)(N)C(=O)N[C@H](COCc1ccccc1)c1nnnn1CCOc1cccc(C(=O)NCCCCO)c1, which EC50 [1] is on record?
Its EC50 is 3 nM.

And the Intrinsic activity [1]?
Its Intrinsic activity is > 85%.

What does the source list for CC(C)(N)C(=O)N[C@H](COCc1ccccc1)c1nnnn1CCNC(=O)CCCCO?
EC50 [1]: 4.4 nM; Intrinsic activity [1]: > 85%; Activity (Rattus norvegicus [2]): 722%

For CC(C)(N)C(=O)N[C@H](COCc1ccccc1)c1nnnn1CCCC(=O)N[C@H]1CC[C@H](O)CC1, which EC50 [1] is on record?
Its EC50 is 521 nM.

What about the Intrinsic activity [1] of the same compound?
The Intrinsic activity was > 85%.

With CN(CCc1cccc(O)c1)C(=O)CCCn1nnnc1[C@@H](COCc1ccccc1)NC(=O)C(C)(C)N as the compound, how does the EC50 [1] read?
Its EC50 is 3.1 nM.

What about the Intrinsic activity [1] of the same compound?
The Intrinsic activity was > 85%.

What does the source list for CC(C)(N)C(=O)N[C@H](COCc1ccccc1)c1nnnn1CCCC(=O)NCCC(N)=O?
EC50 [1]: 7.6 nM; Intrinsic activity [1]: > 85%

CC(C)(N)C(=O)N[C@H](COCc1ccccc1)c1nnnn1CCNC(=O)CCc1cccc(O)c1 was tested. Which EC50 [1] did it give?
Its EC50 is 0.64 nM.

And the Intrinsic activity [1]?
Its Intrinsic activity is > 85%.

CC(C)(N)C(=O)N[C@H](COCc1ccccc1)c1nnnn1CCCC(=O)NCc1ccccc1 was tested. Which EC50 [1] did it give?
Its EC50 is 32 nM.

What about the Intrinsic activity [1] of the same compound?
Its Intrinsic activity is > 85%.

Which results are given for CC(C)(N)C(=O)N[C@H](COCc1ccccc1)c1nnnn1CCCC(=O)NCCS(N)(=O)=O?
EC50 [1]: 1.4 nM; Intrinsic activity [1]: > 85%; Activity (Rattus norvegicus [2]): 408%

Which results are given for CN(CCc1cccc(S(=O)(=O)CCO)c1)C(=O)CCCn1nnnc1[C@@H](COCc1ccccc1)NC(=O)C(C)(C)N?
EC50 [1]: 2.9 nM; Intrinsic activity [1]: > 85%

What does the source list for CC(C)(N)C(=O)N[C@H](COCc1ccccc1)c1nnnn1CCCC(=O)NCCCc1ccccc1?
EC50 [1]: 33 nM; Intrinsic activity [1]: > 85%

With CCOC(=O)CCNC(=O)CCCn1nnnc1[C@@H](COCc1ccccc1)NC(=O)C(C)(C)N as the compound, how does the EC50 [1] read?
The EC50 was 140 nM.

And the Intrinsic activity [1]?
The Intrinsic activity was > 85%.

With CC(C)(N)C(=O)N[C@H](COCc1ccccc1)c1nnnn1CCCC(=O)NCCOCCO as the compound, how does the EC50 [1] read?
Its EC50 is 0.7 nM.

What about the Intrinsic activity [1] of the same compound?
Its Intrinsic activity is > 85%.

From ChEMBL document CHEMBL1144840, “Tetrazole based amides as growth hormone secretagogues” (Bioorg Med Chem Lett, 2008)
